# Source: PubChem BioAssay (several laboratories)
# Runt-CBFb FRET – inhibitors of RUNX1 Runt–CBFb binding, primary screen, biochemical, FRET, Cerulean-Runt, Venus-CBFb, uHTS; inhibition, % at 20 µM; Runt-related transcription factor 1 (Homo sapiens) + Core-binding factor subunit beta …; 220,000 tested, 0.46% active; Cerulean-Runt/Venus-CBFb FRET ratio 530/480, 1 h;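 active = inhibition over about 50% at 20 µM in the single-dose screen, limit read from the data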;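 also: 0% = DMSO wells and 100% = excess unlabeled CBFb competitor control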
#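 Assay system: Cerulean-Runt domain / Medium: Tris 50 mM pH 7.5, KCl, K2SO4, 0.01% BSA / Timing: protein complex preformed 1 h, compound exposure 1 h, room temperature, dark / Measured by: FRET, excitation 422 nm, emission at 530 and 480 nm / Evaluation: loss of energy transfer signal / Control set: 5 µM unlabeled CBFb as full-inhibition high control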
# Runt-SMMHC FRET – inhibitors of RUNX1 Runt–CBFb-SMMHC binding, primary screen, biochemical, FRET, Cerulean-Runt, Venus-CBFb-SMMHC, uHTS; inhibition, % at 20 µM; Cerulean-Runt/Venus-CBFb-SMMHC FRET ratio 530/480, 1 h; 220,000 tested, 0.74% active;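 active = mean inhibition across duplicate retests at 20 µM reaching about 50%, limit read from the data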;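 also: 0% = DMSO wells and 100% = wells with excess untagged CBFb-SMMHC; inhibitors lower the FRET ratio by blocking Runt binding to CBFb-SMMHC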
# RBBP9 inhibitor – human RBBP9 inhibitors, primary screen, biochemical, fluorescence polarization, FP-Rh probe, HTS; recombinant RBBP9; inhibition, % at 7.94 µM; 220,000 tested, 0.2% active; AID 1515, 2009;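 active = inhibition above the campaign mean of all tested compounds plus 3 SD, cut at about 14% in these data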;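 also: plate controls were DMSO wells with RBBP9 for no effect and wells lacking RBBP9 protein for full effect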
# Target sequence (O75884 whole entry, looked up): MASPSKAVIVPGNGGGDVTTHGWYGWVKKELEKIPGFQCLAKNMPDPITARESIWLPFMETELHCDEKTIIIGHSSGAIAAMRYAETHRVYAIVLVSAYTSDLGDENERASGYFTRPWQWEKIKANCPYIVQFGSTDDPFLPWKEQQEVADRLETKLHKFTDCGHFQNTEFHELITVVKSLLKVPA
#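 System: RBBP9 protein / Quantity: 2.5 µM RBBP9 dispensing solution, before mixing / Also added: Serine-hydrolase probe FP-Rh, 375 nM pre-mixing / Dosing: 7.94 µM single dose, 0.794% DMSO / Timing: enzyme-compound preincubation 30 min, then probe labeling 45 min, 25 °C / Signal: FP readout at 525/598 nm / Controls: DMSO-treated enzyme wells and wells lacking RBBP9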
# PfM18AAP inh-1 – PfM18AAP inhibitors, malaria aminopeptidase, primary screen, biochemical, QFRET, recombinant enzyme | H-Glu-NHMec fluorogenic cleavage | 290,000 tested, 1.2% active | M18 aspartyl aminopeptidase (Plasmodium falciparum 3D7) | inhibition, % at 7.35 µM | AID 1822, 2009;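 active = inhibition above the campaign mean inhibition over all tested compounds plus 3 SD, cut at about 28% in these data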;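 also: 0% = plate median of test compound wells and 100% = 2 mM ZnCl2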
# RanGTP-Impb inh – inhibitors of RanGTP-importin-beta interaction, primary screen, biochemical, FRET, CFP-Ran, YFP-importin-beta, homogeneous. 300,000 tested, 1.1% active. cell-free CFP-Ran/YFP-importin-beta FRET ratio. inhibition, % (no concentration beside the values);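 active = more than half of the replicate wells show a fall in the fluorescence ratio signal beyond about 16%, limit read from the data, passing the limit was not always enough; inconclusive = exactly half of the replicate wells pass the set limit; inactive = fewer than half of replicates pass the limit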;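 also: 0% = DMSO wells and 100% = Ran loaded with GDP instead of GTP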
# Hck Nef HTS – inhibitors of Nef-activated human Hck kinase, primary screen, biochemical, Z-Lyte FRET, 384-well, Hck-YEEI | Tyrosine-protein kinase HCK (Homo sapiens), P08631 | Recombinant Hck-YEEI plus Nef, Z-Lyte FRET kinase assay | inhibition, % at 20 µM | 220,000 tested, 0.68% active | AID 463187, 2010;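 active = Hck-Nef kinase inhibition above about 50%, limit read from the data; inactive = inhibition below that limit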;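 also: 0% = DMSO with Hck plus Nef and 100% = Hck alone without Nef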
# Target sequence (P08631 whole entry, looked up): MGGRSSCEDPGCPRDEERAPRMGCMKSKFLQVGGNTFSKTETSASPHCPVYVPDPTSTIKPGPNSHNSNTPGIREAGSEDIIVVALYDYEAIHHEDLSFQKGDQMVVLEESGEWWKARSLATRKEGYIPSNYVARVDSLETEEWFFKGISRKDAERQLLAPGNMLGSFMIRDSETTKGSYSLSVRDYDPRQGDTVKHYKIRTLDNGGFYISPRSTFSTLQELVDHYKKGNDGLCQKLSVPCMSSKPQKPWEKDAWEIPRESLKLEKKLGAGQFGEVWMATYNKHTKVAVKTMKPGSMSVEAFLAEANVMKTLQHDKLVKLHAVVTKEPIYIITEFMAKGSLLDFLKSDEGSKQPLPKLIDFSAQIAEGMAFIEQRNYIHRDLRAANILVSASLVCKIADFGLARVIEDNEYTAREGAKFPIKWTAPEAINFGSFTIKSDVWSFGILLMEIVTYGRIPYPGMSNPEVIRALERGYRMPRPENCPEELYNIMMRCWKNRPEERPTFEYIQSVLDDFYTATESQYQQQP
# Runt-CBFb TRFRET – inhibitors of RUNX1 Runt–CBFb binding, biochemical, TR-FRET; shares compounds with Runt-CBFb FRET; TR-FRET RUNX1 Runt domain-CBFb binding; inhibition, % at 20 µM; 480 tested, 20% active; AID 1502, 2009; in the data active = inhibition above about 40%
# RBBP9 confirm – human RBBP9 inhibitors, retest, confirmation, biochemical, fluorescence polarization, FP-Rh probe, triplicate; shares compounds with RBBP9 inhibitor; recombinant RBBP9; inhibition, % at 7.94 µM; 410 tested, 36% active; AID 1537, 2009;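 active = inhibition above the hit cutoff derived for the primary screen, cut at about 15% in these data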;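 also: 0% = RBBP9 with DMSO and 100% = wells lacking RBBP9 protein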
# PfM18AAP inh-2 – PfM18AAP inhibitors, malaria aminopeptidase, confirmation, biochemical, QFRET, recombinant enzyme, triplicate; AID 2170, 2009; inhibition, % at 7.35 µM; H-Glu-NHMec fluorogenic cleavage; 2,400 tested, 28% active; shares compounds with PfM18AAP inh-1;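 active = mean inhibition over replicate wells above the hit cutoff set for the earlier primary screen, cut at about 29% in these data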;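 also: 0% = median of test compound wells and 100% = 2 mM ZnCl2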
# CTSL1 confirm – cathepsin L1 inhibitors, retest, confirmation, counter-screen for PFM18AAP inhibitor project, biochemical, QFRET, triplicate; 2,400 tested, under 10 active; AID 2178, 2009; inhibition, % at 5.96 µM; purified cathepsin L1, Z-Leu-Arg-MCA fluorescence; shares compounds with PfM18AAP inh-1;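 active = average inhibition across replicates above the hit cutoff set in the earlier primary screen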;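 also: 0% = median of test compound wells and 100% = Z-Phe-Ala-diazomethylketone 1 µM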
# Hck-Nef confirm – retest of Hck:Nef kinase inhibitor hits, confirmation, biochemical, Z-Lyte FRET, 384-well, p-Tyr peptide counterscreen | Recombinant Hck-YEEI:Nef, Z-Lyte FRET kinase assay | AID 463188, 2010 | shares compounds with Hck Nef HTS | 1,300 tested, 28% active | calls only at 10 µM;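 active = average inhibition of at least 50%, with Z-scores no higher than 3 in both the phospho-tyrosine peptide and fluorescence counterscreens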
# * hit, by the source's call; i = inactive; ? = inconclusive; nt = no result given. A selection: hits, their analogues and other compounds. The true share with any hit is near 2.9%.
SMILES,Runt-CBFb FRET,Runt-SMMHC FRET,RBBP9 inhibitor,PfM18AAP inh-1,RanGTP-Impb inh,Hck Nef HTS,PfM18AAP inh-2,CTSL1 confirm,others
CN(C)C1C(=O)C(C(N)=O)=C(O)C2(O)C(=O)C3=C(O)c4c(O)cccc4C(C)(O)C3CC12 (configuration not stated),nt,nt,nt,36.1*,-2.6,nt,-49.0,-5.0,
COC(=O)C1=C(N)Oc2cc(C)oc(=O)c2C12C(=O)Nc1ccccc12 (configuration not stated),-0.4,-7.1,-3.0,0.8,1.7,11.6,nt,nt,
Nc1c(C(=O)NCCc2ccccc2)c2nc3ccccc3nc2n1CCN1CCOCC1,57.9*,91.0*,-2.0,4.0,78.3*,53.3*,nt,nt,Runt-CBFb TRFRET=23.1;Hck-Nef confirm=i
O=c1[nH]c(=O)n(CC2CCCO2)c(O)c1/C=C1\C=Nc2ccccc21 (configuration not stated),-3.0,-6.3,-12.6,15.7,0.7,-8.0,nt,nt,
C=CCn1c(O)c(C(CC)=Nc2ccc(N(C)C)cc2)c(=O)[nH]c1=O,21.5,-0.1,11.1,52.1*,-1.6,13.7,-28.2,0.3,
CCN1CCN(Cc2cc3c(cc2[N+](=O)[O-])OCO3)CC1,nt,nt,nt,47.6*,4.8,nt,5.4,-1.9,
CCN(CC)C(=O)c1ccc2c(c1)C1C(Cl)C(Sc3ccccc3[N+](=O)[O-])CC1C(C(=O)O)N2 (configuration not stated),10.6,1.5,27.7*,23.8,0.9,63.1*,nt,nt,RBBP9 confirm=10.8;Hck-Nef confirm=i
CCN(CC)c1ccc(N=Cc2c(O)n(-c3ccc(Cl)cc3)c(=O)[nH]c2=O)cc1,-18.8,-169.0,-2.1,2.9,-0.4,0.5,nt,nt,
Cc1nc2ccc(P(=O)(O)O)cc2s1,38.2,23.8,4.6,49.5*,0.3,20.6,9.5,0.0,
O=c1[nH]c(=O)n(-c2ccccc2F)c(O)c1/C=C1\C=Nc2ccccc21,nt,nt,nt,42.5*,-0.4,nt,40.8*,-1.5,
O=c1[nH]c(=O)n(-c2ccc(F)cc2)c(O)c1/C=C1\C=Nc2ccccc21,nt,nt,nt,32.0*,1.4,nt,29.4*,-5.0,
O=c1[nH]c(=S)[nH]c(O)c1N=Nc1ccc(S(=O)(=O)N2CCOCC2)cc1,8.7,-6.3,-4.0,11.7,-3.6,-12.9,nt,nt,
NS(=O)(=O)c1ccc(N=Nc2c(O)[nH]c(=S)[nH]c2=O)cc1,-1.3,-13.8,3.5,32.2*,0.1,-3.6,11.2,13.6,
CN1CCCN(C(=O)COc2ccc(F)cc2F)CC1,nt,nt,nt,-5.3,0.2,nt,nt,nt,
CCN1C[C@@]2(COC)C3[C@@H](OC)[C@H]4[C@@H]1[C@@]3(C1C[C@H]3[C@H](O)C1[C@]4(O)C[C@H]3OC)[C@@H](OC)C[C@H]2O (some centres not stated),nt,nt,nt,nt,1.9,nt,nt,nt,
O=C(Nc1nccs1)c1c(O)c2c(n(Cc3ccco3)c1=O)CCCC2,-1.3,-1.6,1.9,-4.0,3.6,9.3,nt,nt,
C#C[C@]1(O)CCC2C3CCC4=C/C(=N/OCC(=O)NC(C)C(=O)NC(CCSC)C(=O)O)CC[C@]4(C)C3CC[C@@]21C (some centres not stated),nt,nt,nt,-3.9,1.5,nt,nt,nt,
Cc1ccccc1-n1c(O)c(C=Nc2ccc(N(C)C)cc2)c(=O)[nH]c1=O,-19.6,-68.3,3.5,45.9*,1.7,-1.7,-56.1,6.0,
C=CCn1c(O)c(C=Nc2ccc(N(CC)CC)cc2)c(=O)[nH]c1=O,-45.3,-110.6,-0.6,50.1*,-14.8,-9.0,-28.6,1.1,
C=CCn1c(O)c(C(CC)=Nc2ccc3c(c2)CCC3)c(=O)[nH]c1=O,2.0,-0.3,-5.1,2.6,-3.1,22.9,nt,nt,
CN1CCc2cc(O)cc3c2[C@H]1Cc1ccc(O)c(O)c1-3,nt,nt,nt,nt,3.7,nt,nt,nt,
CC(C)(C)n1cc(C(=O)c2ccccc2)cc1-c1ccccc1,-1.7,-2.2,-5.5,-0.2,1.2,13.1,nt,nt,
Cc1cccc(N2C(=O)NC(=O)/C(=C/c3cc4c(cc3[N+](=O)[O-])OCO4)C2=O)c1,nt,-26.4,3.5,20.2,-1.7,38.5,nt,nt,
Cc1cc(C(=O)CS(=O)c2ccc(F)cc2)cc(C)c1OC(=O)N(C)C (configuration not stated),2.9,1.7,-5.5,-6.8,?,21.1,nt,nt,
O=P(Oc1ccccc1)(Oc1ccccc1)c1ccccc1,1.5,-4.9,7.6,18.5,2.7,-0.5,nt,nt,
SMILES,Runt-CBFb FRET,Runt-SMMHC FRET,RBBP9 inhibitor,PfM18AAP inh-1,RanGTP-Impb inh,Hck Nef HTS,PfM18AAP inh-2,CTSL1 confirm,others
CN1CCc2cc3c(c4c2C1Cc1ccccc1-4)OCO3 (configuration not stated),nt,nt,nt,49.5*,-12.0,nt,4.6,46.1*,
O=c1c2ccccc2nc(/C=C/c2ccc(O)c(O)c2)n1-c1ccccc1,nt,nt,nt,63.2*,4.9,nt,41.3*,-0.1,
O=c1[nH]sc2cc(F)ccc12,23.1,11.9,-11.8,57.7*,3.8,-111.3,36.9*,0.2,
O=C1NC(=O)C(=Cc2cc3c(cc2[N+](=O)[O-])OCO3)C(=O)N1,19.6,-62.2,-3.2,39.9*,0.2,31.5,-39.0,0.4,
COc1ccc(-n2c(O)c(/C=C3\C=Nc4ccc(Br)cc43)c(=O)[nH]c2=O)cc1,nt,nt,nt,26.9,-0.5,nt,nt,nt,
CCN(CC)c1ccc(N=Cc2c(O)n(-c3ccc(OC)cc3)c(=O)[nH]c2=O)cc1,-87.5,-159.4,4.9,42.5*,-11.7,6.8,-35.5,1.4,
